Source: ChEMBL document CHEMBL1146374, “Clubbed triazoles: a novel approach to antitubercular drugs” (Eur J Med Chem, 2007)

Columns and labels:
Salmonella typhi = assay: Antibacterial activity against Salmonella typhi at 50 to 100 uM after 24 hrs by well diffusion method; assay type: functional, Salmonella enterica subsp. enterica serovar Typhi
In short: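 Agar well diffusion on nutrient agar plates; wells cut with a 10 mm sterile cork borer. Plates swabbed with 24-h subcultured bacteria from nutrient broth. Compounds dissolved in chloroform and added to wells at a range of concentrations. Gentamycin was the standard.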

Pseudomonas aeruginosa = assay: Antibacterial activity against Pseudomonas aeruginosa at 50 to 100 uM after 24 hrs by well diffusion method; assay type: functional
In short: (§1)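 Agar well diffusion: nutrient agar plates with 10 mm wells cut by sterile cork borer; 24-h subcultured bacteria swabbed onto the plates from nutrient broth. Compounds were dissolved in chloroform and added to wells at […]. Gentamycin served as the standard antibiotic.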

[1] = test system: Mycobacterium tuberculosis; assay: Antituberculosis activity against Mycobacterium tuberculosis H37Rv by Microplate Alamar Blue Assay; assay type: functional
In short: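 MIC against M. tuberculosis H37Rv (ATCC 27294) in BACTEC 12B medium by broth microdilution (MABA). Primary actives were retested at lower concentrations. MIC is the lowest concentration giving a […] fluorescence reduction versus controls. Fluorescent compounds were run in the BACTEC 460 radiometric system. Rifampin was the reference.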

[2] = Cytotoxicity against Vero-C1008 cells at 6.25 to 50 ug/ml; assay type: cell-based; settings: chlorocebus sabaeus
In short: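 Vero-C-1008 cells were exposed to compounds at several concentrations across 6.25–50 µg/ml. Cytotoxicity was read out by neutral red uptake.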

Staphylococcus aureus = assay: Antibacterial activity against Staphylococcus aureus at 50 to 100 uM after 24 hrs by well diffusion method; assay type: functional; in short: as §1
Escherichia coli = assay: Antibacterial activity against Escherichia coli at 50 to 100 uM after 24 hrs by well diffusion method; assay type: functional; in short: as §1

Molecule | Inhibition (Salmonella typhi) | zone of inhibition (Pseudomonas aeruginosa) | MIC [1] | Activity [2] | zone of inhibition (Staphylococcus aureus) | zone of inhibition (Escherichia coli) | inhibition (Salmonella typhi; Salmonella enterica subsp. enterica serovar Typhi) | inhibition (Pseudomonas aeruginosa) | inhibition (Staphylococcus aureus) | inhibition (Escherichia coli)
O=C(O)CCNc1nc(Cc2nnc(S)n2NC(=O)c2ccccc2)cs1 | 22% | 17 mm | < 6.25 mg/L | Non-toxic | 11 mm | 15 mm |  |  |  | 
CC(=O)NNC(=O)CSc1nnc(Cc2csc(NCCC(=O)O)n2)n1NC(=O)c1ccccc1 |  |  | < 6.25 mg/L | Non-toxic |  |  |  |  |  | 
O=C(Nc1nc(Cc2nnc(SCSc3nnc(Cc4csc(NC(=O)c5ccccc5)n4)n3NC(=O)c3ccccc3)n2NC(=O)c2ccccc2)cs1)c1ccccc1 | 12% | 24 mm | < 6.25 mg/L | Non-toxic | 11 mm | 16 mm |  |  |  | 
O=C(O)CCNc1nc(Cc2nnc(SCC(=O)NNC(=O)c3ccccc3)n2NC(=O)c2ccccc2)cs1 |  |  | < 6.25 mg/L | Non-toxic |  |  |  |  |  | 
O=C(CCl)Nc1nc(Cc2nnc(S)n2NC(=O)c2ccccc2)cs1 | 14% | 20 mm | < 6.25 mg/L | Non-toxic | 20 mm | 18 mm |  |  |  | 
COC(=O)CSc1nnc(Cc2csc(NC(=O)c3ccccc3)n2)n1NC(=O)c1ccccc1 | 20% | 22 mm | < 6.25 mg/L | Non-toxic | 22 mm | 20 mm |  |  |  | 
N#CCSc1nnc(Cc2csc(NCCC(=O)O)n2)n1NC(=O)c1ccccc1 | 20% | 24 mm | < 6.25 mg/L | Non-toxic | 26 mm | 20 mm |  |  |  | 
O=C(Nc1nc(Cc2nnc(S)n2NC(=O)c2ccccc2)cs1)c1ccccc1 | 18% | 10 mm | < 6.25 mg/L | Non-toxic | 16 mm | 10 mm |  |  |  | 
CC(=O)Nc1nc(Cc2nnc(SCc3nnc(S)n3N)n2NC(=O)c2ccccc2)cs1 | 18% | 16 mm | < 6.25 mg/L | Non-toxic | 14 mm | 12 mm |  |  |  | 
Nn1c(S)nnc1CSc1nnc(Cc2csc(NCCC(=O)O)n2)n1NC(=O)c1ccccc1 | 12% | 11 mm | < 6.25 mg/L | Non-toxic | 14 mm | 18 mm |  |  |  | 
O=C(CSc1nnc(Cc2csc(NC(=O)c3ccccc3)n2)n1NC(=O)c1ccccc1)NNC(=O)c1ccccc1 |  |  | < 6.25 mg/L | Non-toxic |  |  |  |  |  | 
Nn1c(S)nnc1Cc1csc(NC(=O)c2ccccc2)n1 | 14% | 20 mm | < 6.25 mg/L | Non-toxic | 22 mm | 18 mm |  |  |  | 
Nn1c(S)nnc1CSc1nnc(Cc2csc(NC(=O)c3ccccc3)n2)n1NC(=O)c1ccccc1 | 14% | 18 mm | < 6.25 mg/L | Non-toxic | 12 mm | 18 mm |  |  |  | 
CC(=O)NNC(=O)CSc1nnc(Cc2csc(NC(=O)CCl)n2)n1NC(=O)c1ccccc1 | 14% | 10 mm | < 6.25 mg/L | Non-toxic | 24 mm | 14 mm |  |  |  | 
O=C(CCl)Nc1nc(Cc2nnc(SCSc3nnc(Cc4csc(NC(=O)CCl)n4)n3NC(=O)c3ccccc3)n2NC(=O)c2ccccc2)cs1 | 16% | 22 mm | < 6.25 mg/L | Non-toxic | 22 mm | 20 mm |  |  |  | 
O=C(CSc1nnc(Cc2csc(NC(=O)CCl)n2)n1NC(=O)c1ccccc1)NNC(=O)c1ccccc1 |  |  | < 6.25 mg/L | Non-toxic |  |  |  |  |  | 
O=C(CCl)NNC(=O)CSc1nnc(Cc2csc(NC(=O)CCl)n2)n1NC(=O)c1ccccc1 |  |  | < 6.25 mg/L | Non-toxic |  |  |  |  |  | 

Molecule | Inhibition (Salmonella typhi) | zone of inhibition (Pseudomonas aeruginosa) | MIC [1] | Activity [2] | zone of inhibition (Staphylococcus aureus) | zone of inhibition (Escherichia coli) | inhibition (Salmonella typhi; Salmonella enterica subsp. enterica serovar Typhi) | inhibition (Pseudomonas aeruginosa) | inhibition (Staphylococcus aureus) | inhibition (Escherichia coli)
N#CCSc1nnc(Cc2csc(NC(=O)CCl)n2)n1NC(=O)c1ccccc1 | 10% | 16 mm | < 6.25 mg/L | Non-toxic | 20 mm | 10 mm |  |  |  | 
COC(=O)CSc1nnc(Cc2csc(NC(=O)CCl)n2)n1NC(=O)c1ccccc1 | 18% | 22 mm | < 6.25 mg/L | Non-toxic | 24 mm | 20 mm |  |  |  | 
Nn1c(S)nnc1Cc1csc(NCCC(=O)O)n1 | 16% | 22 mm | < 6.25 mg/L | Non-toxic | 25 mm | 20 mm |  |  |  | 
Nn1c(S)nnc1Cc1csc(NC(=O)CCl)n1 | 12% | 17 mm | < 6.25 mg/L | Non-toxic | 18 mm | 14 mm |  |  |  | 
CC(=O)Nc1nc(Cc2nnc(SCC(=O)NNC(=O)c3ccccc3)n2NC(=O)c2ccccc2)cs1 |  |  | < 6.25 mg/L | Non-toxic |  |  |  |  |  | 
CC(=O)Nc1nc(Cc2nnc(SCC(=O)NNC(=O)CCl)n2NC(=O)c2ccccc2)cs1 |  |  | < 6.25 mg/L | Non-toxic |  |  |  |  |  | 
CC(=O)NNC(=O)CSc1nnc(Cc2csc(NC(=O)c3ccccc3)n2)n1NC(=O)c1ccccc1 |  |  | < 6.25 mg/L | Non-toxic |  |  |  |  |  | 
COC(=O)CSc1nnc(Cc2csc(NCCC(=O)O)n2)n1NC(=O)c1ccccc1 | 12% | 18 mm | < 6.25 mg/L | Non-toxic | 16 mm | 12 mm |  |  |  | 
COC(=O)CSc1nnc(Cc2csc(NC(C)=O)n2)n1NC(=O)c1ccccc1 | 24% | 11 mm | < 6.25 mg/L | Non-toxic | 22 mm | 24 mm |  |  |  | 
GENTAMICIN |  |  |  |  |  |  | 30% | 35% | 34% | 31%
O=C(O)CCNc1nc(Cc2nnc(SCC(=O)NNC(=O)CCl)n2NC(=O)c2ccccc2)cs1 |  |  | < 6.25 mg/L | Non-toxic |  |  |  |  |  | 
CC(=O)NNC(=O)CSc1nnc(Cc2csc(NC(C)=O)n2)n1NC(=O)c1ccccc1 | 18% | 18 mm | < 6.25 mg/L | Non-toxic | 21 mm | 10 mm |  |  |  | 
O=C(CCl)NNC(=O)CSc1nnc(Cc2csc(NC(=O)c3ccccc3)n2)n1NC(=O)c1ccccc1 |  |  | < 6.25 mg/L | Non-toxic |  |  |  |  |  | 
O=C(O)CCNc1nc(Cc2nnc(SCSc3nnc(Cc4csc(NCCC(=O)O)n4)n3NC(=O)c3ccccc3)n2NC(=O)c2ccccc2)cs1 | 12% | 16 mm | < 6.25 mg/L | Non-toxic | 18 mm | 10 mm |  |  |  | 
Nn1c(S)nnc1CSc1nnc(Cc2csc(NC(=O)CCl)n2)n1NC(=O)c1ccccc1 | 14% | 10 mm | < 6.25 mg/L | Non-toxic | 12 mm | 10 mm |  |  |  | 
CC(=O)Nc1nc(Cc2nnc(SCSc3nnc(Cc4csc(NC(C)=O)n4)n3NC(=O)c3ccccc3)n2NC(=O)c2ccccc2)cs1 | 12% | 16 mm | < 6.25 mg/L | Non-toxic | 16 mm | 12 mm |  |  |  | 
